Tests used:
[1] = test system: carcinoma cell line; test: Antitumor activity against human NCI ovarian carcinoma cell line panel; type: functional, cell-based
Summary of the method: (§1)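 Tested in the NCI in vitro disease-oriented human tumor cell screen. The endpoints are IC50 (molar concentration giving 50% growth inhibition), TGI (total growth inhibition) and LC50 (50% net cell death). The maximal concentration tested was 100 μM. Subpanel values are means of several individual cell lines.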

[2] = test system: RPMI-8226; test: Antitumor activity against human RPMI8226 cells; type: functional; summary of the method: as §1
[3] = test system: PC-3; test: Antitumor activity against human PC3 cells; type: functional; summary of the method: as §1
[4] = test system: UACC-62; test: Antitumor activity against human UACC62 cells; type: functional
Summary of the method: (§2)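 NCI in vitro disease-oriented tumour cell line screen. Read-outs are IC50 (molar concentration giving 50% growth inhibition), TGI (molar concentration giving total inhibition of net growth) and LC50 (molar concentration giving 50% net cell death). The maximal concentration tested was 100 μM.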

[5] = test system: NCI; test: Antitumor activity against NCI human melanoma cell line panel; type: functional, cell-based; summary of the method: as §1
[6] = test system: HCT-116; test: Antitumor activity against human HCT116 cells; type: functional; summary of the method: as §1
[7] = test system: UACC-257; test: Antitumor activity against human UACC257 cells; type: functional; summary of the method: as §2
[8] = test system: SF-295; test: Antitumor activity against human SF295 cells; type: functional; summary of the method: as §1
[9] = test system: NCI; test: Antitumor activity against human NCI CNS cancer cell line panel; type: functional, cell-based; summary of the method: as §1
[10] = test system: MDA-MB-231; test: Antitumor activity against human MDA-MB-231 cells; type: functional; summary of the method: as §1
[11] = test system: SF-539; test: Antitumor activity against human SF539 cells; type: functional; summary of the method: as §1
[12] = test system: NCI; test: Antitumor activity against human NCI colon cancer cell line panel; type: functional, cell-based; summary of the method: as §1
[13] = test system: SK-MEL-28; test: Antitumor activity against human SK-MEL-28 cells; type: functional; summary of the method: as §1
[14] = test system: NCI; test: Antitumor activity against human NCI breast cancer cell line panel; type: functional, cell-based; summary of the method: as §1
[15] = test system: Hs-578T; test: Antitumor activity against human HS578T cells; type: functional; details: Homo sapiens, Hs-578T; summary of the method: as §1
[16] = test system: T47D; test: Antitumor activity against human T47D cells; type: functional; summary of the method: as §2
[17] = test system: UO-31; test: Antitumor activity against human UO31 cells; type: functional; summary of the method: as §2
[18] = test system: NCI-H322M; test: Antitumor activity against human NCI-H322M cells; type: functional; summary of the method: as §1
[19] = test system: OVCAR-4; test: Antitumor activity against human OVCAR4 cells; type: functional; summary of the method: as §1
[20] = Antitumor activity against human LOX IMV1 cells; type: functional, cell-based; summary of the method: as §1
[21] = test system: SNB-75; test: Antitumor activity against human SNB75 cells; type: functional; summary of the method: as §2
[22] = test system: OVCAR-3; test: Antitumor activity against human OVCAR-3 cells; type: functional; summary of the method: as §1
[23] = test system: HL-60; test: Antitumor activity against human HL60 cells; type: functional; summary of the method: as §1
[24] = test system: NCI; test: Antitumor activity against human NCI prostate cancer cell line panel; type: functional, cell-based; summary of the method: as §1
[25] = test system: MDA-MB-435; test: Antitumor activity against human MDA-MB-435 cells; type: functional; summary of the method: as §1
[26] = test system: EKVX; test: Antitumor activity against human EKVX cells; type: functional; summary of the method: as §1
[27] = test system: MCF7; test: Antitumor activity against human MCF7 cells; type: functional; summary of the method: as §1
[28] = test system: KM12; test: Antitumor activity against human KM12 cells; type: functional; summary of the method: as §1
[29] = test system: Non-small cell lung cancer cell line; test: Antitumor activity against human NCI non-small cell lung cancer cell line panel; type: functional, cell-based; summary of the method: as §1
[30] = test system: SK-MEL-2; test: Antitumor activity against human SK-MEL-2 cells; type: functional; summary of the method: as §1
[31] = test system: DU-145; test: Antitumor activity against human DU145 cells; type: functional; summary of the method: as §1
[32] = test system: SK-OV-3; test: Antitumor activity against human SKOV3 cells; type: functional; summary of the method: as §1
[33] = test system: HOP-62; test: Antitumor activity against human HOP62 cells; type: functional; summary of the method: as §1
[34] = test system: HCT-15; test: Antitumor activity against human HCT15 cells; type: functional; summary of the method: as §1
[35] = test system: M14; test: Antitumor activity against human M14 cells; type: functional; summary of the method: as §1
[36] = test system: SW-620; test: Antitumor activity against human SW620 cells; type: functional; summary of the method: as §2
[37] = test system: TK-10; test: Antitumor activity against human TK10 cells; type: functional; summary of the method: as §2
[38] = test system: K562; test: Antitumor activity against human K562 cells; type: functional; summary of the method: as §1
[39] = test system: 786-0; test: Antitumor activity against human 786-0 cells; type: functional; summary of the method: as §1
[40] = test system: NCI-H460; test: Antitumor activity against human NCI-H460 cells; type: functional; summary of the method: as §1
[41] = test system: IGROV-1; test: Antitumor activity against human IGROV1 cells; type: functional; summary of the method: as §1
[42] = read-out: LC50 (the source's name)
[43] = read-out: Log LC50 (the source's name) (converted)

CN(/N=N/c1nc(OCc2ccccc2)c2nc[nH]c2n1)C(=O)Oc1ccc([N+](=O)[O-])cc1
IC50 [1]: 12 µM
TGI [1]: 34 µM
CC50 [1, 42]: 50 µM
GI50 [2]: 9.12 µM
CC50 [2, 43]: > 50.1 µM
TGI ([2]; read-out: Log TGI (converted)): > 50.1 µM
GI50 [3]: 10.7 µM
CC50 [3, 43]: > 50.1 µM
TGI ([3]; read-out: Log TGI (converted)): 26.9 µM
GI50 [4]: 7.59 µM
CC50 [4, 43]: 30.9 µM
TGI ([4]; read-out: Log TGI (converted)): 15.1 µM
IC50 [5]: 8 µM
TGI [5]: 23 µM
CC50 [5, 42]: 40 µM
GI50 [6]: 8.71 µM
CC50 [6, 43]: 29.5 µM
TGI ([6]; read-out: Log TGI (converted)): 15.8 µM
GI50 [7]: 38.9 µM
CC50 [7, 43]: > 50.1 µM
TGI ([7]; read-out: Log TGI (converted)): > 50.1 µM
GI50 [8]: 11.2 µM
CC50 [8, 43]: > 50.1 µM
TGI ([8]; read-out: Log TGI (converted)): 33.9 µM
IC50 [9]: 9 µM
TGI [9]: 30 µM
CC50 [9, 42]: 47 µM
GI50 [10]: 5.75 µM
CC50 [10, 43]: > 50.1 µM
TGI ([10]; read-out: Log TGI (converted)): 18.6 µM
GI50 [11]: 9.77 µM
CC50 [11, 43]: > 50.1 µM
TGI ([11]; read-out: Log TGI (converted)): 28.8 µM
IC50 [12]: 9 µM
TGI [12]: 21 µM
CC50 [12, 42]: 43 µM
GI50 [13]: 12.3 µM
CC50 [13, 43]: > 50.1 µM
TGI ([13]; read-out: Log TGI (converted)): > 50.1 µM
IC50 [14]: 10 µM
TGI [14]: 30 µM
CC50 [14, 42]: 50 µM
GI50 [15]: 8.71 µM
CC50 [15, 43]: > 50.1 µM
TGI ([15]; read-out: Log TGI (converted)): 29.5 µM
GI50 [16]: 14.1 µM
CC50 [16, 43]: > 50.1 µM
TGI ([16]; read-out: Log TGI (converted)): 32.4 µM
GI50 [17]: 6.61 µM
CC50 [17, 43]: 29.5 µM
TGI ([17]; read-out: Log TGI (converted)): 13.8 µM
GI50 [18]: 9.33 µM
CC50 [18, 43]: 45.7 µM
TGI ([18]; read-out: Log TGI (converted)): 20.9 µM
GI50 [19]: 22.9 µM
CC50 [19, 43]: > 50.1 µM
TGI ([19]; read-out: Log TGI (converted)): > 50.1 µM
GI50 [20]: 1.15 µM
IC50 [20]: 1.1 µM
CC50 [20, 42]: 27 µM
CC50 [20, 43]: 26.9 µM
TGI ([20]; read-out: Log TGI (converted)): 10.7 µM
TGI ([20]; read-out: TGI): 11 µM
CC50 [21, 43]: > 50.1 µM
TGI ([21]; read-out: Log TGI (converted)): > 50.1 µM
GI50 [22]: 9.55 µM
LC50 [22]: > 50.1 µM
TGI ([22]; read-out: Log TGI (converted)): 24.5 µM
GI50 [23]: 12 µM
CC50 [23, 43]: > 50.1 µM
TGI ([23]; read-out: Log TGI (converted)): > 50.1 µM
IC50 [24]: 10 µM
TGI [24]: 23 µM
CC50 [24, 42]: 46 µM
GI50 [25]: 12.3 µM
CC50 [25, 43]: > 50.1 µM
TGI ([25]; read-out: Log TGI (converted)): 39.8 µM
GI50 [26]: 11.5 µM
CC50 [26, 43]: > 50.1 µM
TGI ([26]; read-out: Log TGI (converted)): 36.3 µM
GI50 [27]: 12.3 µM
CC50 [27, 43]: > 50.1 µM
TGI ([27]; read-out: Log TGI (converted)): > 50.1 µM
GI50 [28]: 8.51 µM
CC50 [28, 43]: 41.7 µM
TGI ([28]; read-out: Log TGI (converted)): 18.6 µM
IC50 [29]: 11 µM
TGI [29]: 29 µM
CC50 [29, 42]: 47 µM
GI50 [30]: 12 µM
CC50 [30, 43]: > 50.1 µM
TGI ([30]; read-out: Log TGI (converted)): 28.2 µM
GI50 [31]: 9.12 µM
CC50 [31, 43]: 42.7 µM
TGI ([31]; read-out: Log TGI (converted)): 19.5 µM
GI50 [32]: 10.5 µM
CC50 [32, 43]: > 50.1 µM
TGI ([32]; read-out: Log TGI (converted)): 28.8 µM
GI50 [33]: 28.8 µM
LC50 [33]: > 50.1 µM
TGI ([33]; read-out: Log TGI (converted)): > 50.1 µM
GI50 [34]: 8.91 µM
CC50 [34, 43]: 44.7 µM
TGI ([34]; read-out: Log TGI (converted)): 20 µM
GI50 [35]: 8.91 µM
CC50 [35, 43]: 38 µM
TGI ([35]; read-out: Log TGI (converted)): 18.2 µM
GI50 [36]: 9.12 µM
CC50 [36, 43]: > 50.1 µM
TGI ([36]; read-out: Log TGI (converted)): 26.3 µM
GI50 [37]: 12 µM
CC50 [37, 43]: > 50.1 µM
TGI ([37]; read-out: Log TGI (converted)): 33.9 µM
GI50 [38]: 12 µM
CC50 [38, 43]: > 50.1 µM
TGI ([38]; read-out: Log TGI (converted)): > 50.1 µM
GI50 [39]: 8.71 µM
LC50 (concentration giving 50% net cell death) [39]: > 50.1 µM
TGI ([39]; read-out: Log TGI (converted)): 23.4 µM
GI50 [40]: 6.76 µM
CC50 [40, 43]: > 50.1 µM
TGI ([40]; read-out: Log TGI (converted)): 31.6 µM
GI50 [41]: 12.3 µM
CC50 [41, 43]: > 50.1 µM
TGI ([41]; read-out: Log TGI (converted)): 30.9 µM

From ChEMBL document CHEMBL1149311, “Synthesis and antitumor activity of methyltriazene prodrugs simultaneously releasing DNA-methylating agents and the antiresistance drug O(6)-benzylguanine” (J Med Chem, 2004)
